pEC50, pIC50: −log10 of the molar value.
Columns and labels:
GTPase KRas = GTPase KRas (Homo sapiens, UniProt P01116, G12V); experiment: Inhibition of His6-tagged KRas G12V mutant (unknown origin) expressed in Escherichia coli BL21(DE3) cells assessed as reduction in Ras/GST-fused Raf RBD interaction incubated for 1 hr by HTRF assay; details: for pIC50: read-out: IC50
NCI-H358 [1] = experiment: Antiproliferative activity against human NCI-H358 cells incubated for 96 hrs by Celltiter-Glo assay; type: functional, cell-based; details: Homo sapiens, NCI-H358, 96 h; read-out: EC50
NCI-H358 [2] = experiment: Antiproliferative activity against human NCI-H358 cells incubated for 96 hrs by MTT assay; type: functional, cell-based; details: for pEC50: Homo sapiens, NCI-H358, 96 h, read-out: EC50; for EC50: nci-h358
Procedure, shortened: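 H358 cells at 5,000/well, grown overnight, treated with serially diluted peptide (0–40 μM) in 10% FBS medium for 96 h at 37 °C. MTT added for 4 h, formazan solubilized overnight in SDS-HCl, absorbance read at 570 nm.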

GTPase KRas, sequence (P01116 whole entry G12V, the tested form may be a part): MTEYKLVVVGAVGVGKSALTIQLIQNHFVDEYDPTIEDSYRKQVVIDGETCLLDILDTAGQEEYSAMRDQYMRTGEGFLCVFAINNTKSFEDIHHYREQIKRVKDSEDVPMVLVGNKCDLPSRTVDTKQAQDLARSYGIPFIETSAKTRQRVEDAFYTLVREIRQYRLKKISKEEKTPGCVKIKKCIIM

Structure (SMILES): C[C@@H]1NC(=O)[C@@H](Cc2ccccc2)NC(=O)[C@@H]2CCCCNC(=O)c3cc(cc(c3)C(=O)N[C@H](Cc3ccc4ccccc4c3)C(=O)N[C@@H](CO)C(=O)N[C@@H](CC(N)=O)C(=O)N[C@H](Cc3ccc4ccccc4c3)C(=O)N[C@@H](c3ccccc3)C(=O)N2)C(=O)NC[C@@H](C(=O)N[C@@H](CCN)CC(=O)N[C@H](CCCNC(=N)N)C(=O)N[C@@H](Cc2ccccc2)C(=O)N[C@H](C)C(N)=O)NC(=O)[C@H](CCCNC(=N)N)NC(=O)[C@@H](CCCNC(=N)N)NC1=O
- pIC50 (GTPase KRas): 6.29
- pEC50 (NCI-H358 [1]): 5.49

Structure (SMILES): CCCC[C@H](NC(=O)CNC(=O)C[C@H](CCC)NC(=O)[C@@H]1CNC(=O)c2cc3cc(c2)C(=O)N[C@H](Cc2ccc4ccccc4c2)C(=O)N[C@@H](CO)C(=O)N[C@@H](CCC(N)=O)C(=O)N[C@H](Cc2ccc4ccccc4c2)C(=O)N[C@@H](c2ccccc2)C(=O)N[C@@H](CCCCNC3=O)C(=O)N[C@H](Cc2ccccc2)C(=O)N[C@@H](C)C(=O)N[C@H](CCCNC(=N)N)C(=O)N[C@@H](CCCNC(=N)N)C(=O)N1)C(=O)N[C@H](CCCNC(=N)N)C(N)=O
- pEC50 (NCI-H358 [2]): 4.62

Structure (SMILES): C[C@H](NC(=O)[C@@H]1CNC(=O)c2cc3cc(c2)C(=O)N[C@H](Cc2ccc4ccccc4c2)C(=O)N[C@@H](CO)C(=O)N[C@@H](CCC(N)=O)C(=O)N[C@H](Cc2ccc4ccccc4c2)C(=O)N[C@@H](c2ccccc2)C(=O)N[C@@H](CCCCNC3=O)C(=O)N[C@H](Cc2ccccc2)C(=O)N[C@@H](C)C(=O)N[C@H](CCCNC(=N)N)C(=O)N[C@@H](CCCNC(=N)N)C(=O)N1)C(=O)N[C@H](CCCNC(=N)N)C(=O)N[C@H](Cc1ccccc1)C(=O)N[C@@H](Cc1ccc(F)cc1)C(N)=O
- pEC50 (NCI-H358 [2]): 4.72

Structure (SMILES): C[C@@H]1NC(=O)[C@@H](Cc2ccccc2)NC(=O)[C@@H]2CCCCNC(=O)c3cc(cc(c3)C(=O)N[C@H](Cc3ccc4ccccc4c3)C(=O)N[C@@H](CO)C(=O)N[C@@H](CCC(N)=O)C(=O)N[C@H](Cc3ccc4ccccc4c3)C(=O)N[C@@H](c3ccccc3)C(=O)N2)C(=O)NC[C@@H](C(=O)N[C@@H](CCN)CC(=O)N[C@H](CC(N)=O)C(=O)N[C@H](Cc2ccc(O)cc2)C(=O)N[C@@H](C(N)=O)[C@H](C)O)NC(=O)[C@H](CCCNC(=N)N)NC(=O)[C@@H](CCCNC(=N)N)NC1=O
- EC50 (NCI-H358 [2]): Not Active

Structure (SMILES): C[C@@H]1NC(=O)[C@@H](Cc2ccccc2)NC(=O)[C@@H]2CCCCNC(=O)c3cc(cc(c3)C(=O)N[C@H](Cc3ccc4ccccc4c3)C(=O)N[C@@H](CO)C(=O)N[C@@H](CCC(N)=O)C(=O)N[C@H](Cc3ccc4ccccc4c3)C(=O)N[C@@H](c3ccccc3)C(=O)N2)C(=O)NC[C@@H](C(=O)N[C@H](CCCCN)C(=O)N[C@@H](Cc2c[nH]cn2)C(=O)N[C@H](Cc2ccc(O)cc2)C(=O)N[C@H](CCC(=O)O)C(N)=O)NC(=O)[C@H](CCCNC(=N)N)NC(=O)[C@@H](CCCNC(=N)N)NC1=O
- IC50 (GTPase KRas): Not Active

Structure (SMILES): CC(C)C[C@@H](NC(=O)[C@H](CCC(N)=O)NC(=O)CNC(=O)[C@@H]1CNC(=O)c2cc3cc(c2)C(=O)N[C@H](Cc2ccc4ccccc4c2)C(=O)N[C@@H](CO)C(=O)N[C@@H](CCC(N)=O)C(=O)N[C@H](Cc2ccc4ccccc4c2)C(=O)N[C@@H](c2ccccc2)C(=O)N[C@@H](CCCCNC3=O)C(=O)N[C@H](Cc2ccccc2)C(=O)N[C@@H](C)C(=O)N[C@H](CCCNC(=N)N)C(=O)N[C@@H](CCCNC(=N)N)C(=O)N1)C(=O)N[C@H](CCCNC(=N)N)C(=O)N[C@@H](CCCCN)C(N)=O
- EC50 (NCI-H358 [2]): Not Active

Structure (SMILES): C[C@@H]1NC(=O)[C@@H](Cc2ccccc2)NC(=O)[C@@H]2CCCCNC(=O)c3cc(cc(c3)C(=O)N[C@H](Cc3ccc4ccccc4c3)C(=O)N[C@@H](CO)C(=O)N[C@@H](CC(N)=O)C(=O)N[C@H](Cc3ccc4ccccc4c3)C(=O)N[C@@H](c3ccccc3)C(=O)N2)C(=O)NC[C@@H](C(=O)N[C@@H](CCN)CC(=O)N[C@H](CCCNC(=N)N)C(=O)N[C@@H](Cc2ccc(F)cc2)C(=O)N[C@H](C)C(=O)N[C@@H](CCCCN)C(N)=O)NC(=O)[C@H](CCCNC(=N)N)NC(=O)[C@@H](CCCNC(=N)N)NC1=O
- pIC50 (GTPase KRas): 6.05
- pEC50 (NCI-H358 [1]): 5.14

Structure (SMILES): CC(C)[C@@H](NC(=O)[C@H](CO)NC(=O)[C@H](CC(=O)O)NC(=O)[C@@H](Cc1ccc(O)cc1)NC(=O)[C@@H]1CNC(=O)c2cc3cc(c2)C(=O)N[C@H](Cc2ccc4ccccc4c2)C(=O)N[C@@H](CO)C(=O)N[C@@H](CCC(N)=O)C(=O)N[C@H](Cc2ccc4ccccc4c2)C(=O)N[C@@H](c2ccccc2)C(=O)N[C@@H](CCCCNC3=O)C(=O)N[C@H](Cc2ccccc2)C(=O)N[C@@H](C)C(=O)N[C@H](CCCNC(=N)N)C(=O)N[C@@H](CCCNC(=N)N)C(=O)N1)C(=O)N[C@@H](CCCCN)C(N)=O
- IC50 (GTPase KRas): Not Active

Structure (SMILES): C[C@@H]1NC(=O)[C@@H](Cc2ccccc2)NC(=O)[C@@H]2CCCCNC(=O)c3cc(cc(c3)C(=O)N[C@H](Cc3ccc4ccccc4c3)C(=O)N[C@@H](CO)C(=O)N[C@@H](CC(N)=O)C(=O)N[C@H](Cc3ccc4ccccc4c3)C(=O)N[C@@H](c3ccccc3)C(=O)N2)C(=O)NC[C@@H](C(=O)N[C@@H](CCC(N)=O)C(=O)N[C@H](CCCNC(=N)N)C(=O)N[C@@H](Cc2ccccc2)C(=O)N[C@H](C)C(N)=O)NC(=O)[C@H](CCCNC(=N)N)NC(=O)[C@@H](CCCNC(=N)N)NC1=O
- pIC50 (GTPase KRas): 6.64
- pEC50 (NCI-H358 [1]): 5.12

Structure (SMILES): C[C@@H]1NC(=O)[C@@H](Cc2ccccc2)NC(=O)[C@@H]2CCCCNC(=O)c3cc(cc(c3)C(=O)N[C@H](Cc3ccc4ccccc4c3)C(=O)N[C@@H](CO)C(=O)N[C@@H](CC(N)=O)C(=O)N[C@H](Cc3ccc4ccccc4c3)C(=O)N[C@@H](c3ccccc3)C(=O)N2)C(=O)NC[C@@H](C(=O)N[C@@H](CCN)CC(=O)N[C@H](CCCNC(=N)N)C(=O)N[C@@H](Cc2ccc(F)cc2)C(=O)N[C@H](C)C(N)=O)NC(=O)[C@H](CCCNC(=N)N)NC(=O)[C@@H](CCCNC(=N)N)NC1=O
- pIC50 (GTPase KRas): 6.15
- pEC50 (NCI-H358 [1]): 5.22

Structure (SMILES): CC(C)[C@@H](NC(=O)C[C@@H](CC(N)=O)NC(=O)[C@@H]1CNC(=O)c2cc3cc(c2)C(=O)N[C@H](Cc2ccc4ccccc4c2)C(=O)N[C@@H](CO)C(=O)N[C@@H](CCC(N)=O)C(=O)N[C@H](Cc2ccc4ccccc4c2)C(=O)N[C@@H](c2ccccc2)C(=O)N[C@@H](CCCCNC3=O)C(=O)N[C@H](Cc2ccccc2)C(=O)N[C@@H](C)C(=O)N[C@H](CCCNC(=N)N)C(=O)N[C@@H](CCCNC(=N)N)C(=O)N1)C(=O)N[C@H](C)CC(=O)N[C@H](Cc1c[nH]c2ccccc12)C(=O)NCCC(N)=O
- IC50 (GTPase KRas): Not Active

Structure (SMILES): C[C@@H]1NC(=O)[C@@H](Cc2ccccc2)NC(=O)[C@@H]2CCCCNC(=O)c3cc(cc(c3)C(=O)N[C@H](Cc3ccc4ccccc4c3)C(=O)N[C@@H](CO)C(=O)N[C@@H](CCC(N)=O)C(=O)N[C@H](Cc3ccc4ccccc4c3)C(=O)N[C@@H](c3ccccc3)C(=O)N2)C(=O)NC[C@@H](C(=O)N[C@@H](CCC(=O)O)C(=O)N[C@@H](Cc2cnc[nH]2)C(=O)N2CCC[C@@H]2C(=O)N[C@H](Cc2ccc(O)cc2)C(=O)N[C@@H](CCCCN)C(N)=O)NC(=O)[C@H](CCCNC(=N)N)NC(=O)[C@@H](CCCNC(=N)N)NC1=O
- EC50 (NCI-H358 [2]): Not Active

Structure (SMILES): CC(C)[C@@H](NC(=O)C[C@H](CCN)NC(=O)[C@@H]1CNC(=O)c2cc3cc(c2)C(=O)N[C@H](Cc2ccc4ccccc4c2)C(=O)N[C@@H](CO)C(=O)N[C@@H](CCC(N)=O)C(=O)N[C@H](Cc2ccc4ccccc4c2)C(=O)N[C@@H](c2ccccc2)C(=O)N[C@@H](CCCCNC3=O)C(=O)N[C@H](Cc2ccccc2)C(=O)N[C@@H](C)C(=O)N[C@H](CCCNC(=N)N)C(=O)N[C@@H](CCCNC(=N)N)C(=O)N1)C(=O)N[C@H](C)CC(=O)N[C@H](Cc1c[nH]c2ccccc12)C(=O)NCCC(N)=O
- EC50 (NCI-H358 [2]): Not Active

Structure (SMILES): C[C@@H]1NC(=O)[C@@H](Cc2ccccc2)NC(=O)[C@@H]2CCCCNC(=O)c3cc(cc(c3)C(=O)N[C@H](Cc3ccc4ccccc4c3)C(=O)N[C@@H](CO)C(=O)N[C@@H](CC(N)=O)C(=O)N[C@H](Cc3ccc4ccccc4c3)C(=O)N[C@@H](c3ccccc3)C(=O)N2)C(=O)NC[C@@H](C(=O)N[C@@H](CC(N)=O)C(=O)N[C@H](CCCNC(=N)N)C(=O)N[C@@H](Cc2ccc(F)c(F)c2)C(=O)N[C@H](C)C(N)=O)NC(=O)[C@H](CCCNC(=N)N)NC(=O)[C@@H](CCCNC(=N)N)NC1=O
- pIC50 (GTPase KRas): 6.30
- pEC50 (NCI-H358 [1]): 5.36

Structure (SMILES): C[C@@H]1NC(=O)[C@@H](Cc2ccccc2)NC(=O)[C@@H]2CCCCNC(=O)c3cc(cc(c3)C(=O)N[C@H](Cc3ccc4ccccc4c3)C(=O)N[C@@H](CO)C(=O)N[C@@H](CC(N)=O)C(=O)N[C@H](Cc3ccc4ccccc4c3)C(=O)N[C@@H](c3ccccc3)C(=O)N2)C(=O)NC[C@@H](C(=O)N[C@@H](CC(N)=O)C(=O)N[C@H](CCCNC(=N)N)C(=O)N[C@@H](Cc2ccccc2)C(=O)N[C@H](C)C(N)=O)NC(=O)[C@H](CCCNC(=N)N)NC(=O)[C@@H](CCCNC(=N)N)NC1=O
- pIC50 (GTPase KRas): 6.55
- pEC50 (NCI-H358 [1]): 5.08

Structure (SMILES): C[C@@H]1NC(=O)[C@@H](Cc2ccccc2)NC(=O)[C@@H]2CCCCNC(=O)c3cc(cc(c3)C(=O)N[C@H](Cc3ccc4ccccc4c3)C(=O)N[C@@H](CO)C(=O)N[C@@H](CC(N)=O)C(=O)N[C@H](Cc3ccc4ccccc4c3)C(=O)N[C@@H](c3ccccc3)C(=O)N2)C(=O)NC[C@@H](C(=O)N[C@@H](CC(N)=O)C(=O)N[C@H](CCCNC(=N)N)C(=O)N[C@@H](Cc2cccnc2)C(=O)N[C@H](C)C(N)=O)NC(=O)[C@H](CCCNC(=N)N)NC(=O)[C@@H](CCCNC(=N)N)NC1=O
- pIC50 (GTPase KRas): 6.39
- pEC50 (NCI-H358 [1]): 5.18

Structure (SMILES): C[C@@H]1NC(=O)[C@@H](Cc2ccccc2)NC(=O)[C@@H]2CCCCNC(=O)c3cc(cc(c3)C(=O)N[C@H](Cc3ccc4ccccc4c3)C(=O)N[C@@H](CO)C(=O)N[C@@H](CCC(N)=O)C(=O)N[C@H](Cc3ccc4ccccc4c3)C(=O)N[C@@H](c3ccccc3)C(=O)N2)C(=O)NC[C@@H](C(=O)N2CCC[C@@H]2C(=O)N[C@H](CCCNC(=N)N)C(=O)N[C@H](Cc2ccc3ccccc3c2)C(=O)N[C@@H](CCC(=O)O)C(N)=O)NC(=O)[C@H](CCCNC(=N)N)NC(=O)[C@@H](CCCNC(=N)N)NC1=O
- IC50 (GTPase KRas): Not Active
